Shown are actives, neighbours in structure and some others; about 3% of the full set was active somewhere.
CASP6 VEID inh: caspase-6 (human) enzyme inhibition | inhibition, % at 12.5 µM | AID 686996 | P55212 | 350,000 tested, 0.53% active | purified caspase-6, Z-VEID-R110 cleavage fluorescence;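 active = mean inhibition across replicates at least about 35%, with every replicate also reaching that limit, limit read from the data; inconclusive = only one of the two criteria met; inactive = neither criterion met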;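 also: 0% = median of neutral control wells and 100% = no fluorescence left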
Wnt bcat act: activators of Wnt/beta-catenin signaling | Wnt/beta-catenin reporter cell assay, activator, plate reader | activation, % at 9.35 µM | 300,000 tested, 1.2% active; in the data active = activation above about 30%, passing the limit was not always enough; inconclusive = no clear call, values can overlap the other calls;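 also: 0% = neutral control wells and 100% = positive control wells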
NSD2 inh: inhibitors of human histone methyltransferase NSD2; O96028; NSD2 peptide methylation, AlphaScreen, 120 min; inhibition, % at 12.5 µM; 310,000 tested, 0.54% active; AID 743445; in the data active = inhibition above about 50%
Target sequence (O96028 whole entry, looked up): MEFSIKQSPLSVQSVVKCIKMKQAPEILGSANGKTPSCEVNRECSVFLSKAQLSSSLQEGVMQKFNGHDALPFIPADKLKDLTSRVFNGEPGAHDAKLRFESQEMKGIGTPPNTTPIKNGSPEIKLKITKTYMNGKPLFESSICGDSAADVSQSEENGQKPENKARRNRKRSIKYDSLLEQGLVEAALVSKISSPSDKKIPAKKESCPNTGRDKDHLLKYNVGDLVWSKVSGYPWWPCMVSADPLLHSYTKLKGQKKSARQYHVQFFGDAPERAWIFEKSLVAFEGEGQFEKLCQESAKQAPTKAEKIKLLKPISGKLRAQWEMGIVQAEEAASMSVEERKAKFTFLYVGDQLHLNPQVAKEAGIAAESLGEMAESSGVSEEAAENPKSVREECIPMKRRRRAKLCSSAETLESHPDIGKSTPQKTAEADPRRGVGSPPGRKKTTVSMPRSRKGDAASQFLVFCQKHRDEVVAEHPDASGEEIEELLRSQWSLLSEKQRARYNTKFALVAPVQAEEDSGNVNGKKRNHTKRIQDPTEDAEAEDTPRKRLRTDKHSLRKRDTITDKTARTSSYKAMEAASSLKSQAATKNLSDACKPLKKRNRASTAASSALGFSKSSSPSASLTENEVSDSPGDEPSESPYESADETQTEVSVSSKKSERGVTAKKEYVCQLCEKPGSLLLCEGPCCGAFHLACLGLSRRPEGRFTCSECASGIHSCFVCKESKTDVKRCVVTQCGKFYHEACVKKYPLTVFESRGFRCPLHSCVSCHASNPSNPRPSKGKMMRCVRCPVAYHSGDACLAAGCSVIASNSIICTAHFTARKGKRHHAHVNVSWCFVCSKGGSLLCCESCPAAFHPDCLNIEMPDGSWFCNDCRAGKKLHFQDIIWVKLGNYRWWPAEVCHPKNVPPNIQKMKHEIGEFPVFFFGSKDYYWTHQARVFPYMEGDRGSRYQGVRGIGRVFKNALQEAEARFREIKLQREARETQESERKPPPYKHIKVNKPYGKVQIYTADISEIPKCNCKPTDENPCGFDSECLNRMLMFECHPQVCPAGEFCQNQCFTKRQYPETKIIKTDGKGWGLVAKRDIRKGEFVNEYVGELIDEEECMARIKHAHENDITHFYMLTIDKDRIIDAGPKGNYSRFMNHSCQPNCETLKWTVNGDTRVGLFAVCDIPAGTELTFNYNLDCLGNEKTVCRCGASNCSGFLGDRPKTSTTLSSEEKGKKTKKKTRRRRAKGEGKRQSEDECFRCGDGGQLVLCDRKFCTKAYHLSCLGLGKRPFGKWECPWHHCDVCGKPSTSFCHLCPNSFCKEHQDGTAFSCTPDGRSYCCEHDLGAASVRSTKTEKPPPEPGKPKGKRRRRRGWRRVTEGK
esBAF inh: blocks esBAF chromatin remodeling in mouse ES cells; Bmi1-luciferase knock-in reporter, 24 h; 100% = twice the neutral-well signal; reporter increase, % at 12.5 µM; 350,000 tested, 2% active; in the data active = activation above about 40%; inconclusive = no clear call, values can overlap the other calls;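 also: 0% = median of the plate's neutral control wells and 100% = double that signal; a rise in the Bmi1 reporter signal indicates esBAF inhibition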
Xi reactivation: X-chromosome reactivation activator. XiGFP mouse fibroblasts, % GFP-positive cells imaging, 3 d; cells co-treated with 5-aza-dC sensitizer; scaled so ellipticine positive control = 100%. activation, % at 7.58 µM. 360,000 tested, 0.055% active;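 active = mean normalized replicate activation at least 10% and every replicate at or above 10%; inconclusive = only one of the two criteria met; inactive = mean below 10% and not all replicates reach 10%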;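 also: 0% = median of on-plate neutral control wells and 100% = ellipticine 6 µM median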
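Material: XiGFP fibroblasts, SV40-immortalized. Buffer or medium: DMEM plus 5-aza-dC sensitizer. Compound: single concentration per compound, delivered by pin transfer. Times: 3 days compound exposure. Controls: ellipticine 6 µM.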
MITF TRPM1 HTS: activators of MITF-driven TRPM1 promoter activity in SK-MEL-5 cells. 300,000 tested, 0.75% active. activation, % at 12.5 µM. SK-MEL-5 TRPM1-promoter luciferase, 24 h; % of positive control, neutral wells = 0;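 active = mean activation of at least 80% with every replicate also reaching 80%; inconclusive = mean reaches 80% but some replicate falls short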;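 also: 0% = neutral control wells and 100% = parthenolide positive control wells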
* = called active by the depositor; ? = inconclusive; . = no result shown.

SMILES	CASP6 VEID inh	Wnt bcat act	NSD2 inh	esBAF inh	Xi reactivation	MITF TRPM1 HTS
COc1ccc(/C=C2\SC(=O)N(CC(=O)NCCCn3ccnc3)C2=O)cc1	50*	3	3	39	1	32
O=C(Nc1ccc2c(c1)[C@H]1C[C@H](CC(=O)N3CCOCC3)O[C@H](CO)[C@H]1O2)c1ccc2c(c1)OCO2	.	.	.	3	0	.
Oc1c(C(c2ccccn2)N2CCCCC2)cc(Cl)c2cccnc12 (centres undefined)	-7	59*	32	.	.	-29
Clc1ccc(Nc2nc(-c3cccnc3)cs2)cc1	1	.	0	54*	.	23
COc1cc(SC)ccc1C(=O)Nc1ccccc1	.	34*	-1	?	.	.
Cc1cccc(N2C(=O)CC(N(O)c3ccccc3)C2=O)c1 (centres undefined)	.	14	-2	61*	.	.
CCCN(C)C[C@H]1Oc2cc(-c3cccc(OC)c3)ccc2S(=O)(=O)N([C@H](C)CO)C[C@H]1C	1	.	.	-1	-1	.
COC(=O)/C(=C1/Oc2ccc(C(C)(C)C)cc2S1)C(F)(F)F	0	37*	-2	.	0	72
Cc1ccc(S(=O)(=O)Nc2ccc3c(c2)C(=O)N([C@H](C)CO)C[C@@H](C)[C@H](CN(C)S(C)(=O)=O)O3)cc1	5	.	.	-2	0	.
C[C@@H]1CN([C@@H](C)CO)C(=O)Cc2cc(NC(=O)Nc3ccccc3)ccc2O[C@@H]1CN(C)C(=O)Nc1cccc2ccccc12	-1	.	.	0	0	.
COc1ccc(S(=O)(=O)Nc2ccc3c(c2)C(=O)N([C@H](C)CO)C[C@H](C)[C@H](CN(C)C(=O)Nc2ccc(C(F)(F)F)cc2)OCCCC[C@@H](C)O3)cc1	-1	.	.	-2	0	.
COc1nc(C)ccc1-c1noc(-c2cccs2)n1	-3	-3	-5	.	0	.
C(=C\c1ccc(C2[C@H]3CNC[C@@H]2N3Cc2ccccn2)cc1)/c1ccccc1 (some centres undefined)	50*	.	.	.	0	.
CCOC(=O)c1sc(C)c2c(=O)n(Cc3ccc(Cl)cc3)cnc12	50*	-1	-3	.	1	1
Cc1cc(C(=O)CSc2nncs2)c(C)n1-c1ccc2c(c1)OCO2	.	.	5	80*	.	71
CCOc1ccc(NC(=O)c2ccccc2-c2ccccc2C(=O)O)cc1	-1	13	-1	27	0	85*
O=C(CSc1nnc(-c2ccco2)n1Cc1ccccc1)OC1CCCCC1	.	.	5	68*	.	.
Cc1ccc(NC(=O)CCNC(=O)c2ccc([N+](=O)[O-])cc2)cc1S(=O)(=O)N(C)C	2	-1	-2	.	0	-3
Cc1ccccc1S(=O)(=O)c1cc2ccccc2nc1N	5	-1	0	4	0	-13
COc1cccc(NC(=O)N2CC(=O)N3[C@@H](CO)[C@@H](c4ccc(C#CC5CCCC5)cc4)[C@@H]3C2)c1	1	.	.	.	0	.
CC(C)C(=O)N1CCC1(C)C(=O)NCc1cc(Cl)ccc1F (centres undefined)	-1	-1	-1	-2	0	.
COc1cc(C2C(C#N)=C(N)OC3=C2C(=O)CC(C)(C)C3)cc([N+](=O)[O-])c1O (centres undefined)	4	40*	3	.	0	-7
COc1ccc(N2CCN(S(=O)(=O)c3cccc4cccnc34)CC2)cc1	4	-5	.	1	0	-4
COc1ccccc1NS(=O)(=O)c1cccc(NC(=O)Nc2ccccc2)c1	3	-3	-3	.	0	11
CCCNC(=O)Nc1ccc2c(c1)OC[C@H](C)N(C(=O)C1CCCCC1)C[C@H](C)[C@@H](OC)CN(C)C2=O	1	.	.	.	0	.
SMILES	CASP6 VEID inh	Wnt bcat act	NSD2 inh	esBAF inh	Xi reactivation	MITF TRPM1 HTS
O=C(Nc1ccc2oc(-c3ccccc3F)nc2c1)c1ncn[nH]1	.	52*	0	-3	.	3
Brc1ccccc1-c1nnc(CSc2nncn2-c2ccccc2)o1	.	35*	0	28	.	1
Cc1cccc(NC(=O)c2sc3nc(-c4ccc(F)cc4)cn3c2C)n1	.	.	1	20	.	13
CCCCNc1nc(NCc2ccccc2)nc2ccccc12	44*	-3	.	.	0	.
C[C@@H]1CN([C@@H](C)CO)C(=O)Cc2cc(NC(=O)C3CC3)ccc2O[C@H]1CN(C)C(=O)Nc1ccc2c(c1)OCO2	1	.	.	0	0	.
CC(=O)N1CCc2cc(Br)cc(S(=O)(=O)N3CCC(C(=O)O)CC3)c21	39*	-2	22	-10	0	-8

Screening results as filed in PubChem BioAssay.
